Laboratory results taken from ChEMBL document CHEMBL3751816, “Design, synthesis and evaluation of acridine derivatives as multi-target Src and MEK kinase inhibitors for anti-tumor treatment” (Bioorg Med Chem, 2016).
Activity calls are given as the source filed them. The rule behind the calls is not given here.

What was measured:
[1] = test system: K562; experiment: Cytotoxicity against human K562 cells after 48 hrs by MTT assay; format: functional, cell-based; details: K562, 48 h
How it was run: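 K562 cells in DMEM with 10% FBS, 37 °C, 5% CO2. Seeded at 7×10^5 cells/mL and held 12 h. Compounds in DMSO, diluted to final 0.01–50 µM (final DMSO below 1%), triplicate per concentration, 48 h. Then MTT 4 h at 37 °C, formazan dissolved in DMSO, absorbance read at 495 nm.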

[2] = test system: HepG2; experiment: Cytotoxicity against human HepG2 cells after 48 hrs by MTT assay; format: functional, cell-based; details: HepG2, 48 h
How it was run: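 HepG-2 cells in DMEM with 10% FBS, 37 °C, 5% CO2. Seeded at 5×10^5 cells/mL for 12 h, then medium removed. Compounds in DMSO diluted to final 0.01–50 µM (DMSO below 1%), triplicate per concentration, 48 h. MTT 4 h at 37 °C, formazan taken up in DMSO, A495 read.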

[3] = molecular target: T1, Dual specificity mitogen-activated protein kinase kinase; MEK1/2 (Homo sapiens) (UniProt P36507+Q02750); experiment: Inhibition of MEK in human K562 cells assessed as decrease of AKT expression after 48 hrs by Western blot analysis; format: cell-based
T1 sequence (P36507 whole entry, looked up): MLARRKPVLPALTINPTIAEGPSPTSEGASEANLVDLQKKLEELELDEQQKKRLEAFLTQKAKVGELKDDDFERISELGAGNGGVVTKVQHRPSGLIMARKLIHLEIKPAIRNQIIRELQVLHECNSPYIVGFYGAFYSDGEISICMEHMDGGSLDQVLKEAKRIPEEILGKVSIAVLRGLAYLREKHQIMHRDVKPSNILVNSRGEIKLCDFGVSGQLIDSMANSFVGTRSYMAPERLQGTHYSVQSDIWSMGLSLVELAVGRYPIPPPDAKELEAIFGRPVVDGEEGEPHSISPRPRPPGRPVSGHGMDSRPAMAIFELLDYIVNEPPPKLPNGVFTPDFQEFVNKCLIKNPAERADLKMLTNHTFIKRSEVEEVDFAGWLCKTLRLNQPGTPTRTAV
T1 sequence (Q02750 whole entry, looked up): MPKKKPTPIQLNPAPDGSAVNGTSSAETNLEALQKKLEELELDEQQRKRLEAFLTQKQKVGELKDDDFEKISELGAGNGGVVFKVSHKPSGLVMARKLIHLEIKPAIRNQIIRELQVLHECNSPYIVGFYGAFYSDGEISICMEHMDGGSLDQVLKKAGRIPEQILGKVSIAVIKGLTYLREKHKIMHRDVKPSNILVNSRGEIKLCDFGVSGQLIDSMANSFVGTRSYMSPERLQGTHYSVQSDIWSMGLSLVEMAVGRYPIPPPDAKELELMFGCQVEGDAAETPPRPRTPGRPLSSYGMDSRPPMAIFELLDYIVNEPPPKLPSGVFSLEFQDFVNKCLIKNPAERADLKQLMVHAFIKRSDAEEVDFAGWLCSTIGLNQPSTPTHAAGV
How it was run: (§1)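 K562 cells treated at 0, 0.5, 2.5, 5 and 10 µM for 48 h at 37 °C. Lysed on ice 30 min in NP-40/HEPES pH 7.9 buffer with phosphatase and protease inhibitors, cleared at 12000 g. Bradford-normalized protein run on SDS–PAGE, transferred to PVDF, and probed for ERK and AKT.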

[4] = test system: K562; experiment: Induction of apoptosis in human K562 cells assessed as early cleavage of PARP at 10 uM after 48 hrs by Western blot analysis; format: functional, cell-based
How it was run: (§2)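 K562 cells treated 48 h at 37 °C. Lysed on ice 30 min (HEPES pH 7.9, KCl, EDTA, 0.1% NP-40, Na3VO4, NaF, protease inhibitors), then cleared at 12000 g, 4 °C. Protein measured by Bradford and equal amounts run on SDS–PAGE. Transferred to PVDF and immunoblotted for cleaved caspase-3, cleaved caspase-7 and cleaved PARP.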

[5] = test system: K562; experiment: Inhibition of PI3K in human K562 cells assessed as decrease of AKT expression after 48 hrs by Western blot analysis; format: cell-based; how it was run: as §1
[6] = test system: K562; experiment: Induction of apoptosis in human K562 cells assessed as early stage apoptotic cells at 10 uM after 48 hrs by annexin V-FITC staining (reference value: 3.14%); format: functional
[7] = test system: K562; experiment: Induction of apoptosis in human K562 cells assessed as necrotic cells at 10 uM after 48 hrs by annexin V-FITC staining (reference value: 0.15%); format: functional
[8] = test system: K562; experiment: Induction of apoptosis in human K562 cells assessed as necrotic cells at 0.5 uM after 48 hrs by annexin V-FITC staining (reference value: 0.15%); format: functional
[9] = species: Homo sapiens; experiment: Inhibition of PI3K (unknown origin) at 10 uM after 15 mins by luminescence assay
[10] = test system: K562; experiment: Induction of apoptosis in human K562 cells assessed as early cleavage of caspase-7 at 10 uM after 48 hrs by Western blot analysis; format: functional, cell-based; how it was run: as §2
[11] = molecular target: T1, Dual specificity mitogen-activated protein kinase kinase; MEK1/2 (Homo sapiens); experiment: Inhibition of MEK (unknown origin) at 10 uM after 15 mins by luminescence assay
How it was run: (§3)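 Contract-run kinase assay. Enzyme, substrate, ATP and compound (10 µM, in 2.5% DMSO) mixed in pH 7.0 buffer: 50 mM HEPES/NaOH, 0.02% NaN3, 0.01% BSA, orthovanadate, 5 mM MgCl2, 1 mM DTT. Incubated 15 min at room temperature. Detection with streptavidin-XL665 plus TK antibody europium cryptate in KF/EDTA buffer. […]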

[12] = test system: K562; experiment: Induction of apoptosis in human K562 cells assessed as live cells at 5 uM after 48 hrs by annexin V-FITC staining (reference value: 96.49%); format: functional
[13] = test system: K562; experiment: Induction of apoptosis in human K562 cells assessed as live cells at 0.5 uM after 48 hrs by annexin V-FITC staining (reference value: 96.49%); format: functional
[14] = test system: K562; experiment: Induction of apoptosis in human K562 cells assessed as early cleavage of caspase-3 at 10 uM after 48 hrs by Western blot analysis; format: functional, cell-based; how it was run: as §2
[15] = test system: K562; experiment: Induction of apoptosis in human K562 cells assessed as late stage apoptotic cells at 5 uM after 48 hrs by annexin V-FITC staining (reference value: 0.23%); format: functional
[16] = test system: Calf thymus DNA; experiment: Binding affinity to calf thymus DNA at 10 uM by UV-vis spectrophotometric titration analysis; format: nucleic-acid assay; details: Bos taurus
[17] = molecular target: Proto-oncogene tyrosine-protein kinase Src (Homo sapiens) (UniProt P12931); experiment: Inhibition of Src in human K562 cells assessed as decrease of AKT expression after 48 hrs by Western blot analysis; format: cell-based; how it was run: as §1
Sequence of Proto-oncogene tyrosine-protein kinase Src (Homo sapiens) (P12931 2-536 limits assumed): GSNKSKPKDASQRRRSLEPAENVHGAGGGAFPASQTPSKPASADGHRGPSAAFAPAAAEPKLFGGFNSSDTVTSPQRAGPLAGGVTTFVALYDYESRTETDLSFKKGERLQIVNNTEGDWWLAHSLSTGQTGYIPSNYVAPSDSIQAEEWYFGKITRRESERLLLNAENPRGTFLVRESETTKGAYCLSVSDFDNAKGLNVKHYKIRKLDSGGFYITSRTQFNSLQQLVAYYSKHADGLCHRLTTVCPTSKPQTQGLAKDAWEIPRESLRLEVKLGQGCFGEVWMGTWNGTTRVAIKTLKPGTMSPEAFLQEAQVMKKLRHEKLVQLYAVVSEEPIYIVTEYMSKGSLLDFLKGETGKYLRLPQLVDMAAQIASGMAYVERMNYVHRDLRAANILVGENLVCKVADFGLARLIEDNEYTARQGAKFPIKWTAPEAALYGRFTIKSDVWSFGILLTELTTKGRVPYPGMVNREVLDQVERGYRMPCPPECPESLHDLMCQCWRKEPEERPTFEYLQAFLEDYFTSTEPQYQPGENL

[18] = test system: K562; experiment: Induction of apoptosis in human K562 cells assessed as necrotic cells at 5 uM after 48 hrs by annexin V-FITC staining (reference value: 0.15%); format: functional
[19] = test system: K562; experiment: Induction of apoptosis in human K562 cells assessed as early stage apoptotic cells at 5 uM after 48 hrs by annexin V-FITC staining (reference value: 3.14%); format: functional
[20] = test system: K562; experiment: Inhibition of PI3K in human K562 cells assessed as decrease of ERK expression after 48 hrs by Western blot analysis; format: cell-based; how it was run: as §1
[21] = molecular target: Proto-oncogene tyrosine-protein kinase Src (Homo sapiens) (UniProt P12931); experiment: Inhibition of Src (unknown origin) at 10 uM after 15 mins by luminescence assay; how it was run: as §3
[22] = molecular target: Proto-oncogene tyrosine-protein kinase Src (Homo sapiens) (UniProt P12931); experiment: Inhibition of Src in human K562 cells assessed as decrease of ERK expression after 48 hrs by Western blot analysis; format: cell-based; how it was run: as §1
[23] = test system: K562; experiment: Induction of apoptosis in human K562 cells assessed as live cells at 10 uM after 48 hrs by annexin V-FITC staining (reference value: 96.49%); format: functional
[24] = test system: K562; experiment: Induction of apoptosis in human K562 cells assessed as late stage apoptotic cells at 0.5 uM after 48 hrs by annexin V-FITC staining (reference value: 0.23%); format: functional
[25] = molecular target: T1, Dual specificity mitogen-activated protein kinase kinase; MEK1/2 (Homo sapiens); experiment: Inhibition of MEK in human K562 cells assessed as decrease of ERK expression after 48 hrs by Western blot analysis; format: cell-based; how it was run: as §1
[26] = test system: K562; experiment: Induction of apoptosis in human K562 cells assessed as early stage apoptotic cells at 0.5 uM after 48 hrs by annexin V-FITC staining (reference value: 3.14%); format: functional
[27] = test system: K562; experiment: Induction of apoptosis in human K562 cells assessed as late stage apoptotic cells at 10 uM after 48 hrs by annexin V-FITC staining (reference value: 0.23%); format: functional
[28] = test system: K562; experiment: Induction of apoptosis in human K562 cells after 48 hrs by annexin V-FITC staining; format: functional, cell-based

Compound: O=C(Nc1ccccc1)Nc1ccc(Nc2c3ccccc3nc3cc([N+](=O)[O-])ccc23)cc1
- IC50 [1]: 3.3 µM
- IC50 [2]: 19.8 µM

Compound: CCc1cccc(NC(=O)Nc2ccc(Nc3c4ccccc4nc4cc([N+](=O)[O-])ccc34)cc2)c1
- IC50 [1]: 8.92 µM
- IC50 [2]: 22.7 µM

Compound: COc1ccccc1NC(=O)Nc1ccc(Nc2c3ccccc3nc3cc([N+](=O)[O-])ccc23)cc1
- IC50 [1]: 4.51 µM
- IC50 [2]: 19.4 µM

Compound: O=C(Nc1ccc(Nc2c3ccccc3nc3cc([N+](=O)[O-])ccc23)cc1)Nc1cccc(F)c1
- IC50 [1]: 11.1 µM
- IC50 [2]: > 25 µM

Compound: COc1ccc2c(Nc3ccc(NC(=O)Nc4ccccc4)cc3)c3ccccc3nc2c1
- inhibition [3]: Dose-dependent effect
- Activity [4]: Active
- inhibition [5]: Dose-dependent effect
- Activity [6]: 54.98%
- Activity [7]: 0.73%
- Activity [8]: 0.15%
- inhibition [9]: 44.4%
- Activity [10]: Active
- inhibition [11]: 43.2%
- Activity [12]: 85.42%
- Activity [13]: 96.6%
- Activity [14]: Active
- Activity [15]: 0.23%
- Activity [16]: 0.083 M⁻¹
- inhibition [17]: Dose-dependent effect
- Activity [18]: 0.3%
- Activity [19]: 14.05%
- inhibition [20]: Dose-dependent effect
- inhibition [21]: 59.7%
- inhibition [22]: Dose-dependent effect
- IC50 [1]: 4.08 µM
- Activity [23]: 37.83%
- Activity [24]: 0.1%
- inhibition [25]: Dose-dependent effect
- IC50 [2]: 9.41 µM
- Activity [26]: 6.13%
- Activity [27]: 6.45%
- Activity [28]: Dose-dependent effect

Compound: O=C(Nc1ccc(Nc2c3ccccc3nc3cc([N+](=O)[O-])ccc23)cc1)Nc1cccc(C(F)(F)F)c1
- IC50 [1]: 1.2 µM
- IC50 [2]: > 25 µM

Compound: COc1ccc(NC(=O)Nc2ccc(Nc3c4ccccc4nc4cc([N+](=O)[O-])ccc34)cc2)cc1
- IC50 [1]: 7.68 µM
- IC50 [2]: > 25 µM

Compound: COc1cccc2c(Nc3ccc(NC(=O)Nc4ccccc4)cc3)c3ccc([N+](=O)[O-])cc3nc12
- IC50 [1]: 2.58 µM
- IC50 [2]: 17.6 µM

Compound: Cc1cccc(NC(=O)Nc2ccc(Nc3c4ccccc4nc4cc([N+](=O)[O-])ccc34)cc2)c1
- IC50 [1]: 11.6 µM
- IC50 [2]: > 25 µM

Compound: COc1ccc2nc3cc([N+](=O)[O-])ccc3c(Nc3ccc(NC(=O)Nc4ccccc4)cc3)c2c1
- IC50 [1]: 3.79 µM
- IC50 [2]: > 25 µM

Compound: COc1cccc2c(Nc3ccc(NC(=O)Nc4cccc(C(F)(F)F)c4)cc3)c3ccccc3nc12
- IC50 [1]: 1.93 µM
- IC50 [2]: 13.1 µM

Compound: COc1ccc2nc3cc(Cl)ccc3c(Nc3ccccc3OC)c2c1
- IC50 [1]: 5.8 µM
- IC50 [2]: > 50 µM

Compound: CCCCc1ccc(NC(=O)Nc2ccc(Nc3c4ccccc4nc4cc([N+](=O)[O-])ccc34)cc2)cc1
- IC50 [1]: 1.23 µM
- IC50 [2]: 14 µM

Compound: COc1ccc2nc3cc(Cl)ccc3c(Nc3ccc(NC(=O)Nc4ccccc4)cc3)c2c1
- IC50 [1]: 3.42 µM
- IC50 [2]: 9.56 µM

Compound: COc1cccc2c(Nc3ccc(NC(=O)Nc4ccccc4)cc3)c3ccccc3nc12
- IC50 [1]: 0.49 µM
- IC50 [2]: 6.12 µM

Compound: CCc1ccc(NC(=O)Nc2ccc(Nc3c4ccccc4nc4cc([N+](=O)[O-])ccc34)cc2)cc1
- IC50 [1]: 1.86 µM
- IC50 [2]: 14.8 µM

Compound: O=C(Nc1ccc(Nc2c3ccccc3nc3cc([N+](=O)[O-])ccc23)cc1)Nc1cccc(Cl)c1
- IC50 [1]: 13.9 µM
- IC50 [2]: > 25 µM

Compound: Cc1ccc(NC(=O)c2ccc(CN3CCN(C)CC3)cc2)cc1Nc1nccc(-c2cccnc2)n1 [IMATINIB]
- IC50 [1]: 0.53 µM
- IC50 [2]: > 25 µM

Compound: CCCc1ccc(NC(=O)Nc2ccc(Nc3c4ccccc4nc4cc([N+](=O)[O-])ccc34)cc2)cc1
- IC50 [1]: 1.56 µM
- IC50 [2]: 14.4 µM

Compound: COc1cccc(NC(=O)Nc2ccc(Nc3c4ccccc4nc4cc([N+](=O)[O-])ccc34)cc2)c1
- IC50 [1]: 4.55 µM
- IC50 [2]: 22.3 µM
